Reference: ChEMBL document CHEMBL1128448, “Synthesis and antifungal activity of new azole derivatives containing an N-acylmorpholine ring” (1995)
Values after ≈ are worked out from the molar mass of the structure shown.

How the values were obtained:
Type in all cases: functional
Aspergillus fumigatus = assay: In vitro evaluation of minimum inhibitory concentration against Aspergillus fumigatus 33
In short: (§1)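 Stocks are 800 μg/mL in 50% ethanol. Each plate gets 10 μL of inoculum at 10^5 cfu/mL. Incubation at 25 °C, 48 h for yeasts and 120 h for dermatophytes and molds. Organisms are ATCC strains or clinical isolates.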

Aspergillus niger = assay: In vitro evaluation of minimum inhibitory concentration against Aspergillus niger 18; in short: as §1
Candida albicans [1] = assay: In vitro evaluation of minimum inhibitory concentration against Candida albicans 76; in short: as §1
Candida albicans [2] = assay: In vivo evaluation of minimum inhibitory concentration against Candida albicans 406
In short: (§2)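 Broth macrodilution MIC following NCCLS M27-P, in RPMI-1640 buffered with 0.165 M MOPS. Fluconazole was dissolved in water and other drugs in DMSO. C. parapsilosis ATCC 22019 served as the reference strain in every run. MIC was the lowest concentration giving turbidity at or below the 80% inhibition standard.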

Candida albicans [3] = assay: In vivo evaluation of minimum inhibitory concentration against Candida albicans 60; in short: as §2
Candida albicans [4] = assay: Evaluation of In vitro antifungal activity against Candida albicans 2.01 by broth macro dilution method
In short: (§3)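 Yeast MIC and MFC by broth macrodilution per NCCLS M27-P in RPMI-1640 buffered with 0.165 M MOPS. Fluconazole in sterile water, other drugs in DMSO. C. parapsilosis ATCC 22019 is the reference strain in each run. MIC is the lowest concentration with turbidity ≤ the 80% inhibition standard. For MFC, 0.04 mL from clear tubes is plated on Sabouraud agar; MFC is the lowest concentration giving ≤1 colony.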

Candida albicans [5] = assay: Evaluation of In vitro antifungal activity against Candida albicans 31 by broth macro dilution method; in short: as §3
Candida albicans [6] = assay: Evaluation of In vitro antifungal activity against Candida albicans 406 by broth macro dilution method; in short: as §3
Candida albicans [7] = assay: Evaluation of In vitro antifungal activity against Candida albicans 76 by broth macro dilution method; in short: as §3
Candida albicans [8] = assay: Evaluation of In vitro antifungal activity against Candida albicans ATCC 10231 by broth macro dilution method; in short: as §3
Candida albicans [9] = assay: Evaluation of In vitro antifungal activity against Candida albicans C52 by broth macro dilution method; in short: as §3
Candida albicans [10] = assay: Evaluation of […] antifungal activity against Candida albicans 60 by broth macro dilution method; in short: as §3
[11] = tested on: Meyerozyma guilliermondii; assay: Evaluation of In vitro antifungal activity against Candida guilliermondii 26 by broth macro dilution method; in short: as §3
[12] = tested on: Meyerozyma guilliermondii; assay: In vitro evaluation of minimum inhibitory concentration against Candida guilliermondii 26; in short: as §1
Pichia kudriavzevii [13] = assay: Evaluation of In vitro antifungal activity against Candida krusei 70 by broth macro dilution method; in short: as §3
Pichia kudriavzevii [14] = assay: In vitro evaluation of minimum inhibitory concentration against Candida krusei 70; in short: as §1
Kluyveromyces marxianus [15] = assay: Evaluation of In vitro antifungal activity against Candida pseudotropicalis ATCC 28838 by broth macro dilution method; in short: as §3
Kluyveromyces marxianus [16] = assay: Evaluation of In vitro antifungal activity against yeasts by broth macro dilution method; in short: as §3
Candida parapsilosis [17] = assay: Evaluation of In vitro antifungal activity against Candida parapsilosis ATCC 22019 by broth macro dilution method; conditions: Lodderomyces parapsilosis; in short: as §3
Candida parapsilosis [18] = assay: Evaluation of In vitro antifungal activity against Candida parapsilosis C292 by broth macro dilution method; conditions: Lodderomyces parapsilosis; in short: as §3
Candida parapsilosis [19] = assay: Evaluation of In vitro antifungal activity against Candida parapsilosis C74 by broth macro dilution method; conditions: Lodderomyces parapsilosis; in short: as §3
Candida parapsilosis [20] = assay: In vitro evaluation of minimum inhibitory concentration against Candida parapsilosis 61; in short: as §1
Candida tropicalis = assay: Evaluation of In vitro antifungal activity against Candida tropicalis 2.11 by broth macro dilution method; in short: as §3

For `C[C@H]1N(C(=O)c2ccc(C(F)(F)F)cc2)CCO[C@@]1(Cn1cncn1)c1ccc(F)cc1F` (stereo in doubt; (-)-41), the MIC (Aspergillus fumigatus) was 40 µg/mL (≈ 85.8 µM), the MIC (Aspergillus niger) was 80 µg/mL (≈ 172 µM) and the MIC (Candida albicans [1]) was 1.25 µg/mL (≈ 2.68 µM). For the same compound, the MIC (Candida albicans [2]) was 0.15 µg/mL (≈ 0.322 µM), the MIC (Candida albicans [3]) was 0.31 µg/mL (≈ 0.665 µM) and the MFC (Candida albicans [4]) was > 64 µg/mL. The MIC (Candida albicans [4]) was 0.25 µg/mL (≈ 0.536 µM), the MFC (Candida albicans [5]) was > 64 µg/mL and the MIC (Candida albicans [5]) was 0.125 µg/mL (≈ 0.268 µM). The MFC (Candida albicans [6]) was > 64 µg/mL, the MIC (Candida albicans [6]) was 0.25 µg/mL (≈ 0.536 µM) and the MFC (Candida albicans [7]) was > 64 µg/mL. For the same compound, the MIC (Candida albicans [7]) was 0.125 µg/mL (≈ 0.268 µM), the MFC (Candida albicans [8]) was > 64 µg/mL and the MIC (Candida albicans [8]) was 0.25 µg/mL (≈ 0.536 µM). For the same compound, the MFC (Candida albicans [9]) was > 64 µg/mL, the MIC (Candida albicans [9]) was 0.125 µg/mL (≈ 0.268 µM) and the MIC (Candida albicans [10]) was 0.25 µg/mL (≈ 0.536 µM). The MFC [11] was > 64 µg/mL, the MIC [11] was 8 µg/mL (≈ 17.2 µM) and the MIC [12] was 20 µg/mL (≈ 42.9 µM). The MFC (Pichia kudriavzevii [13]) was > 64 µg/mL, the MIC (Pichia kudriavzevii [13]) was 32 µg/mL (≈ 68.6 µM) and the MIC (Pichia kudriavzevii [14]) was 40 µg/mL (≈ 85.8 µM). The MFC (Kluyveromyces marxianus [15]) was 32 µg/mL (≈ 68.6 µM), the MIC (Kluyveromyces marxianus [16]) was 0.125 µg/mL (≈ 0.268 µM) and the MFC (Candida parapsilosis [17]) was 4 µg/mL (≈ 8.58 µM). The MIC (Candida parapsilosis [17]) was 2 µg/mL (≈ 4.29 µM), the MFC (Candida parapsilosis [18]) was > 64 µg/mL and the MIC (Candida parapsilosis [18]) was 2 µg/mL (≈ 4.29 µM). For the same compound, the MFC (Candida parapsilosis [19]) was 8 µg/mL (≈ 17.2 µM), the MIC (Candida parapsilosis [19]) was 0.5 µg/mL (≈ 1.07 µM) and the MIC (Candida parapsilosis [20]) was 10 µg/mL (≈ 21.4 µM). The MFC (Candida tropicalis) was > 64 µg/mL and the MIC (Candida tropicalis) was 4 µg/mL (≈ 8.58 µM).
